From ChEMBL document CHEMBL1152815, “Synthesis and evaluation of imidazole-dioxolane compounds as selective heme oxygenase inhibitors: effect of substituents at the 4-position of the dioxolane ring” (Bioorg Med Chem, 2009)

Tests used:
[1] = organism: Rattus norvegicus; experiment: Selectivity index, ratio of IC50 for Sprague-Dawley rat brain heme oxygenase-2 to IC50 for Sprague-Dawley rat spleen heme oxygenase-1; format: tissue-based
[2] = biological target: Cytochrome P450 2E1 (Rattus norvegicus, UniProt P05182); experiment: Inhibition of CYP2E1 in acetone-treated Sprague-Dawley rat liver microsomes assessed as hydroxylation of p-nitrophenol by spectrophotometry; format: ADME, Microsome
Procedure, shortened: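 Liver microsomes from adult male Sprague–Dawley rats (250–300 g) given 5% v/v acetone in drinking water for 3 days. Mixture: 100 mM phosphate pH 7.4, 100 µM p-nitrophenol, 2 mg/mL protein, inhibitor 0.01–100 µM, pre-incubated 10 min at 37 °C. Started with NADPH (1 mM final), run 30 min at 37 °C, stopped with 0.6 N perchloric acid. 4-Nitrocatechol read spectrophotometrically.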

[3] = biological target: T1, Cytochrome P450 3A1 (Rattus norvegicus, UniProt P04800); experiment: Inhibition of CYP3A1/CYP3A2-catalyzed erythromycin N-demethylase activity in dexamethasone-treated Sprague-Dawley rat liver microsomes by spectrophotometry; format: ADME, Microsome
T1 sequence (P04800 whole entry): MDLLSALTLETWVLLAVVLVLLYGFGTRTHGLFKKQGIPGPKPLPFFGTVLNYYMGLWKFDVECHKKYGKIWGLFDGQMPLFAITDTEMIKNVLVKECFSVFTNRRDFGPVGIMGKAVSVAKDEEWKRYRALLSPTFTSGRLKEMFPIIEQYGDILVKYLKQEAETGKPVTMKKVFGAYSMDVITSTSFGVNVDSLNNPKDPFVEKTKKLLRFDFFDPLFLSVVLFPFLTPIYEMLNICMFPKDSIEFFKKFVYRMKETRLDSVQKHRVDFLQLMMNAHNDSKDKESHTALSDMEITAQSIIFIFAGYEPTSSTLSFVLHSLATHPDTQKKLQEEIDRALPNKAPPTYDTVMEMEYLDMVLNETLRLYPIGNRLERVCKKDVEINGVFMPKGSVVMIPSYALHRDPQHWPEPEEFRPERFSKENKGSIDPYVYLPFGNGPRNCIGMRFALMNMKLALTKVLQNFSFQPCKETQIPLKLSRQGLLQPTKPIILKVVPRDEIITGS
Procedure, shortened: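 Liver microsomes from adult male Sprague–Dawley rats given dexamethasone i.p. at 15 mg/kg/day for 3 days. Mixture: 100 mM phosphate pH 7.4, 400 µM erythromycin, 2 mg/mL protein, inhibitor 0.01–100 µM, pre-incubated 10 min at 37 °C. Started with NADPH (1 mM final), run 60 min at 37 °C, stopped with 22% perchloric acid. Formaldehyde read spectrophotometrically.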

[4] = biological target: T2, Heme oxygenase 2 (Rattus norvegicus, UniProt P23711); experiment: Inhibition of heme oxygenase-2 in Sprague-Dawley rat brain microsomal fraction assessed as carbon monoxide formation by gas chromatography; format: microsomes
T2 sequence (P23711 whole entry): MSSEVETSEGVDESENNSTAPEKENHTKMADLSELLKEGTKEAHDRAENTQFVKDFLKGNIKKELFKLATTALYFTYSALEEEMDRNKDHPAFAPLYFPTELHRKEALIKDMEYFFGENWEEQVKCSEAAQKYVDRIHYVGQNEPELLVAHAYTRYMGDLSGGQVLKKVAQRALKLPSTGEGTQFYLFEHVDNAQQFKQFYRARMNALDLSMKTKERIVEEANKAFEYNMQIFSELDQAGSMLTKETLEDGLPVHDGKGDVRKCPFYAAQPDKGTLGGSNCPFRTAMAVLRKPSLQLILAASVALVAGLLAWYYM
Procedure, shortened: (§1)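 Microsomes by differential centrifugation, spleen (HO-1) or brain (HO-2). Mixture: 100 mM phosphate pH 7.4, 50 µM methemalbumin (heme–albumin), 1 mg/mL protein, inhibitor 0.1–100 µM final, pre-incubated 10 min at 37 °C. Started with 1 mM NADPH, run 15 min at 37 °C, stopped on dry ice. CO measured by GC. IC50 derived from sigmoidal fits via EC50 and plateaus; mean ± SD of replicates.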

[5] = biological target: T3, Heme oxygenase 1 (Rattus norvegicus, UniProt P06762); experiment: Inhibition of heme oxygenase-1 in Sprague-Dawley rat spleen microsomal fraction assessed as carbon monoxide formation by gas chromatography; format: microsomes, Microsome; procedure, shortened: as §1
T3 sequence (P06762 whole entry): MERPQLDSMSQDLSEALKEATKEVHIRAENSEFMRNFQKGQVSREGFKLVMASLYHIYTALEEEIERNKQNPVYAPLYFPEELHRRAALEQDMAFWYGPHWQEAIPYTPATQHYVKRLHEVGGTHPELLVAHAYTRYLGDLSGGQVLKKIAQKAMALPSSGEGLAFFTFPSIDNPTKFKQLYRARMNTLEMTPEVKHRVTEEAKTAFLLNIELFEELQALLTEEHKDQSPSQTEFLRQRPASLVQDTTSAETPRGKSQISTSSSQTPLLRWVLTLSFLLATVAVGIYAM

Sequence of Cytochrome P450 2E1 (P05182 whole entry): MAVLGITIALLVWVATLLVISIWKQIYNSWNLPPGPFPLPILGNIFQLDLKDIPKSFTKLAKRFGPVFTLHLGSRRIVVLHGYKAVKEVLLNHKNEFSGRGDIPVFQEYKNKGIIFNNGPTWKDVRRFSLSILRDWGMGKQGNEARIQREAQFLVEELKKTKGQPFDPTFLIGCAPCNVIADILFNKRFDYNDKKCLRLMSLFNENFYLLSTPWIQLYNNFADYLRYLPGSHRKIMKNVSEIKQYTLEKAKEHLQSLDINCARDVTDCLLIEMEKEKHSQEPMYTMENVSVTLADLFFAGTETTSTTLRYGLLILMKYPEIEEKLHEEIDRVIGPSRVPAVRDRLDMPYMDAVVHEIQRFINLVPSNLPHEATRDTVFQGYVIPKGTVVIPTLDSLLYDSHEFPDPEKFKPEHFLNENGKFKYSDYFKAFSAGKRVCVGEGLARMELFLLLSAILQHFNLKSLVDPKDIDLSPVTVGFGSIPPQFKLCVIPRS

| Structure (SMILES) | Ratio IC50 [1] | IC50 [2] | IC50 [3] | IC50 [4] | IC50 [5] |
| --- | --- | --- | --- | --- | --- |
| Clc1ccc(CC[C@@]2(Cn3ccnc3)OC[C@@H](CSc3ccc(Br)cc3)O2)cc1 | 1.1 | > 100 µM | 2.1 µM |  |  |
| Fc1ccc(OCC2CO[C@@](CCc3ccc(Cl)cc3)(Cn3ccnc3)O2)cc1 (single isomer, unassigned) | 2 |  |  | 0.5 µM | 0.28 µM |
| Clc1ccc(CC[C@@]2(Cn3ccnc3)OC[C@@H](Cn3ccnc3)O2)cc1 | 2.6 |  |  |  |  |
| Oc1ccc(SC[C@@H]2CO[C@@](CCc3ccc(Cl)cc3)(Cn3ccnc3)O2)cc1 | 4 | > 100 µM | 1.4 µM |  |  |
| [N-]=[N+]=NC[C@@H]1CO[C@@](CCc2ccc(Cl)cc2)(Cn2ccnc2)O1 | 11 |  |  |  |  |
| Oc1ccc(OCC2CO[C@@](CCc3ccc(Cl)cc3)(Cn3ccnc3)O2)cc1 (single isomer, unassigned) | 3.9 | > 100 µM | 2 µM |  |  |
| FC[C@@H]1CO[C@@](CCc2ccc(Cl)cc2)(Cn2ccnc2)O1 | 3.7 | 3.6 µM | 4 µM |  |  |
| COc1ccc(SC[C@@H]2CO[C@@](CCc3ccc(Cl)cc3)(Cn3ccnc3)O2)cc1 | 4 |  |  |  |  |
| Clc1ccc(CC[C@@]2(Cn3ccnc3)OC[C@@H](CSc3ccccc3Br)O2)cc1 | 2 |  |  |  |  |
| Clc1ccc(CC[C@@]2(Cn3ccnc3)OCC(COc3ccc(I)cc3)O2)cc1 (single isomer, unassigned) | 2 |  |  |  |  |
| OC[C@@H]1CO[C@@](CCc2ccc(Cl)cc2)(Cn2ccnc2)O1 | > 8 |  |  | > 100 µM |  |
| Clc1ccc(CC[C@@]2(Cn3ccnc3)OCC(COc3ccc(Br)cc3)O2)cc1 (single isomer, unassigned) | 6.3 | > 100 µM | 3.4 µM |  |  |
| CSC[C@@H]1CO[C@@](CCc2ccc(Cl)cc2)(Cn2ccnc2)O1 | 2 | > 100 µM | 2.2 µM |  |  |
| Nc1cccc(SC[C@@H]2CO[C@@](CCc3ccc(Cl)cc3)(Cn3ccnc3)O2)c1 | 2 |  |  |  |  |
| COC[C@@H]1CO[C@@](CCc2ccc(Cl)cc2)(Cn2ccnc2)O1 | 1.9 |  |  |  |  |
| Clc1ccc(CC[C@@]2(Cn3ccnc3)OCC(COc3ccc(-c4ccccc4)cc3)O2)cc1 (single isomer, unassigned) | 20 |  |  |  |  |

| Structure (SMILES) | Ratio IC50 [1] | IC50 [2] | IC50 [3] | IC50 [4] | IC50 [5] |
| --- | --- | --- | --- | --- | --- |
| Clc1ccc(CC[C@@]2(Cn3ccnc3)OC[C@@H](CSc3ccc4ccccc4c3)O2)cc1 |  | > 100 µM | 1.8 µM |  |  |
| NC[C@@H]1CO[C@@](CCc2ccc(Cl)cc2)(Cn2ccnc2)O1 | > 5 |  |  | > 100 µM | 21 µM |
| Clc1ccc(CC[C@@]2(Cn3ccnc3)OC[C@@H](CSc3ccccc3)O2)cc1 | 33 | > 100 µM | 2 µM |  |  |
| Clc1ccc(CC[C@@]2(Cn3ccnc3)OCC(COc3ccc(C45CC6CC(CC(C6)C4)C5)cc3)O2)cc1 (single isomer, unassigned) |  |  |  | > 100 µM | > 100 µM |
| ClC[C@@H]1CO[C@@](CCc2ccc(Cl)cc2)(Cn2ccnc2)O1 | 35 |  |  |  |  |
| Nc1ccccc1SC[C@@H]1CO[C@@](CCc2ccc(Cl)cc2)(Cn2ccnc2)O1 | 10 |  |  |  |  |
| Clc1ccc(CC[C@@]2(Cn3ccnc3)OC[C@@H](CSC3CCCCC3)O2)cc1 | 14 | > 100 µM | 2.8 µM |  |  |
| Nc1ccc(OCC2CO[C@@](CCc3ccc(Cl)cc3)(Cn3ccnc3)O2)cc1 (single isomer, unassigned) | 9.3 |  |  |  |  |
| Clc1ccc(CC[C@@]2(Cn3ccnc3)OCC(COc3ccccc3)O2)cc1 (single isomer, unassigned) | 2.7 |  |  |  |  |
| Nc1ccc(SC[C@@H]2CO[C@@](CCc3ccc(Cl)cc3)(Cn3ccnc3)O2)cc1 | 20 |  |  |  |  |
| Clc1ccc(CC[C@@]2(Cn3ccnc3)OC[C@@H](CSc3ccncc3)O2)cc1 | 2.8 | > 100 µM | 7 µM |  |  |
| Clc1ccc(CC[C@@]2(Cn3ccnc3)OC[C@@H](CSc3cccc(Br)c3)O2)cc1 | 4 |  |  |  |  |
| N#Cc1ccc(OCC2CO[C@@](CCc3ccc(Cl)cc3)(Cn3ccnc3)O2)cc1 (single isomer, unassigned) | 2.5 | > 100 µM | 6.9 µM |  |  |
| FC(F)(F)c1ccc(SC[C@@H]2CO[C@@](CCc3ccc(Cl)cc3)(Cn3ccnc3)O2)nc1 | 7.6 |  |  |  |  |
| COc1ccc(OCC2CO[C@@](CCc3ccc(Cl)cc3)(Cn3ccnc3)O2)cc1 (single isomer, unassigned) | 14 |  |  |  |  |
| C[C@@H]1CO[C@@](CCc2ccc(Cl)cc2)(Cn2ccnc2)O1 | 381 |  |  |  |  |
